Bioassay records: PubChem, several laboratories
PGE2 EP2 inh: EP2 receptor (human) inhibition | P43116 | C6 glioma cells expressing human EP2, cAMP TR-FRET; cells stimulated with saturating PGE2 | inhibition, % at 25 µM | 260,000 compounds, 0.52% hits | AID 1422;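 active = percent inhibition above 40 after rounding to a whole number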;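 note: rat C6 glioma host cells with rolipram phosphodiesterase inhibitor present; the protocol text gives 20 µM as final concentration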
GPR7 antag: antagonists of human GPR7 (neuropeptides B/W receptor 1) | GPR7-expressing cells, fluorescence antagonist assay | inhibition, % at 4.4 µM | 290,000 compounds, 1.1% hits | AID 1861; in the data active = inhibition above about 16%, passing the limit was not always enough;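 note: cells stimulated with the agonist NPW; 0% = agonist with vehicle and 100% = vehicle without agonist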
OX1R antag-1: OX1R (human) antagonism; inhibition, % at 6.6 µM; OX1R-expressing cells, FRET antagonist read-out; O43613; 330,000 compounds, 1.8% hits; in the data active = inhibition mostly above about 38%, no sharp cut-off; inactive = mostly below about 40%;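 note: 0% = agonist challenge alone and 100% = reference antagonist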
Target sequence (O43613 whole entry, looked up): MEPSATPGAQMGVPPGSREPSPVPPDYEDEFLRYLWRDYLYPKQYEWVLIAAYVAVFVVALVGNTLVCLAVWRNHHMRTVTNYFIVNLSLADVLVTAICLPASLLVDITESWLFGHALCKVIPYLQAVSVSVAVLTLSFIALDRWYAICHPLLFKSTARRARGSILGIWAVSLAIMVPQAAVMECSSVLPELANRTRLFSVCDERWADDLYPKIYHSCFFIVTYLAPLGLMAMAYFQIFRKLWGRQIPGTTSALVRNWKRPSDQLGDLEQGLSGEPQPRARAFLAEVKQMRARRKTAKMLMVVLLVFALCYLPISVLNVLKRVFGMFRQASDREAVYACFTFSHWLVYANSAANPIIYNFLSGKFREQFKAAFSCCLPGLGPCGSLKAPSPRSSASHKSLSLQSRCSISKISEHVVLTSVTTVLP
EP2 modulator: modulates human prostaglandin E2 receptor EP2 signaling | 260,000 compounds, 0.83% hits | induction, % at 25 µM | AID 940 | EP2-expressing cells, cAMP HTRF FRET, PGE2 co-stimulation;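 active = compounds whose cAMP rise, as percent of the full-agonist control response, exceeds 60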;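 note: rat C6 glioma line stably carrying human EP2 under a CMV promoter; the protocol text gives 20 µM as final concentration; 100% = response of wells given 1 µM PGE2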
OX1R antag-2: antagonists of human orexin 1 receptor | O43613 | 330,000 compounds, 0.43% hits | inhibition, % at 5 µM | CHO/OX1R cells, Fluo-8 calcium fluorescence, orexin A;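 active = inhibition above its plate's threshold, mean inhibition of all tested compounds on the plate plus 3 SD, cut at about 37% in these data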;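 note: 0% = orexin A challenge wells and 100% = SB-334867-A antagonist wells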
CHO parental Ca: counter-screen: ATP calcium response change in parental CHO cells | parental CHO-K1, ATP-induced calcium, Fluo-8 fluorescence | inhibition, % at 5.6 µM | 330,000 compounds, 0.63% hits | AID 463079;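 active = inhibition above that plate's mean sample inhibition plus 3 SD, cut at about 26% in these data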;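 note: 0% = ATP-challenged DMSO wells and 100% = DMSO wells without ATP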
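Measured by: calcium-sensitive Fluo-8 fluorescence / Test system: CHO parental line / Controls: ATP-challenged DMSO wells low, unchallenged DMSO wells high / Measure: % inhibition / Compound: single nominal dose of 5.6 µM per compound / Replicates: single well per compound, no replicates / Reagent: ATP as calcium-mobilizing challenge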
OX1R Ca confirm: OX1R (human) antagonism, confirmed; 1,100 compounds, 38% hits; CHO/OX1R cells, orexin A calcium Fluo-8 fluorescence; inhibition, % at 5 µM; AID 492963; shares compounds with OX1R antag-2; in the data active = inhibition above about 29%;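 note: 0% = agonist challenge alone and 100% = reference antagonist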
CHO Ca counter: counter-screen: parental CHO calcium response change, triplicate | shares compounds with OX1R antag-2 | parental CHO-K1, ATP-induced calcium, Fluo-8 fluorescence | inhibition, % at 5.6 µM | 1,100 compounds, 9.3% hits | AID 492965;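 active = inhibition above a per-plate limit, the mean inhibition of that plate's test compounds plus 3 SD, cut at about 25% in these data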;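 note: 0% = ATP challenge with DMSO and 100% = DMSO without ATP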
OX1R HTRF confirm: confirmation of human orexin 1 receptor antagonists, HTRF format | shares compounds with OX1R antag-1 | inhibition, % at 6.6 µM | 1,800 compounds, 49% hits | OX1R-expressing cells, HTRF antagonist assay | AID 492964; in the data active = inhibition above about 55%;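 note: CHO cells expressing OX1R stimulated with orexin A at about EC80; 0% = agonist challenge alone and 100% = reference antagonist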
CHO-K1 HTRF cnt: signal in parental CHO-K1 cells, OX1R antagonist counter-screen. shares compounds with OX1R antag-1. inhibition, % at 6.6 µM. 1,800 compounds, 48% hits. HTRF counterscreen; in the data active = inhibition above about 17%;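 note: 0% = agonist challenge with vehicle and 100% = vehicle alone without agonist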
Active calls of the source: *; . = not tested or not shown. Sampled rows, rich in hits. Any-hit rate of the full collection: about 3.7%.

SMILES	PGE2 EP2 inh	GPR7 antag	OX1R antag-1	EP2 modulator	OX1R antag-2	CHO parental Ca	OX1R Ca confirm	CHO Ca counter	OX1R HTRF confirm	CHO-K1 HTRF cnt
COc1cc(Cl)c(C)cc1NC(=O)c1cccc(OC)c1OC	14	-7	70*	-13	22	-22	7	-3	82*	13
CCOc1ccccc1C(=O)Nc1ccc2nc3n(c(=O)c2c1)CCCCC3	.	-1	91*	.	94*	-25	79*	1	93*	11
NS(=O)(=O)c1ccc(CNC(=O)C(Cc2ccccc2)NS(=O)(=O)c2ccccc2F)cc1 (stereo unspecified)	.	3	-12	.	26	-1	-1	-6	.	.
COc1cccc(NC(=O)CN(C)C(=O)c2ccccc2-c2nc3ccccc3s2)c1	.	.	100*	.	17	-37	17	-5	88*	5
Cc1nc2c(-c3ccccc3)c(C)nn2c(N)c1-c1ccccc1	16	-6	81*	37	46*	-17	27	6	79*	12
CCn1c(C)c(C)c2cc(C(=O)Nc3cccc(Cl)c3)ccc21	15	-7	121*	-17	40	28	-6	-11	85*	9
CC1(c2ccccc2)ON(c2ccccc2C(F)(F)F)C1=O (stereo unspecified)	.	.	8	.	16	-9	.	.	.	.
Cc1cc2nc3c(=O)[nH]c(=S)[nH]c3nc2cc1NC(=O)C(F)(F)F	.	-1	49*	.	29	20	7	4	47	88*
CNc1cc(CSC)nc(SCc2ccc(Cl)cc2Cl)n1	1	-11	36	4	53*	-12	3	-9	.	.
CC(C)(C)c1ccccc1OCCN1CCCC1	3	-13	8	-15	-19	-11	.	.	.	.
CN1C2CCC1/C(=C/c1cccn1C)C(=O)/C2=C\c1cccn1C	8	-3	37	36	38	23	19	12	.	.
Cc1cc(OCC(=O)Nc2cccc(S(=O)(=O)N3CCCCC3)c2)ccc1Cl	.	.	6	.	36	3	16	14	.	.
COc1ccccc1Nc1nc(NCc2ccco2)c2ccccc2n1	12	-6	14	-14	-10	-1	.	.	.	.
Cc1ccc(NC2CCCN(C(=O)c3cn(C)c4ccccc34)C2)cc1C (stereo unspecified)	.	-6	80*	.	27	-14	23	-12	90*	2
Cc1c(CCOC(=O)c2ccc(N3CCOCC3)c([N+](=O)[O-])c2)sc[n+]1CC#N	0	-10	28	6	-20	-11	.	.	.	.
CC(=O)Nc1ccc(S(=O)(=O)CCC#N)cc1	3	-8	10	7	-17	-1	.	.	.	.
CC(=O)O[C@@H]1CC2C(C)(C)C(=O)CC[C@]2(C)C2CC[C@@]3(C)[C@H](c4ccoc4)OC(=O)C4OC43[C@@]21C (stereo partly specified)	15	.	.	15	.	.	.	.	.	.
CCOC(=O)/C(=C\c1ccccc1)C(=O)c1cc(C(C)=O)c(Nc2ccccc2)s1	10	4	3	43	-34	-10	.	.	.	.
O=C1N[C@@H](c2ccccc2)COC(=O)[C@@H](Cc2ccc(F)cc2)C/C=C\C[C@@H]1CC(=O)N(CCO)Cc1ccccc1	.	.	20	.	58	11	63*	2	.	.
CC(Oc1ccc(Cl)cc1Cl)C(=O)NNC(=O)C(=O)N1CCCC1 (stereo unspecified)	.	-9	21	.	-22	-1	.	.	.	.
CC(C)c1ccc(/C=C2\SC(=S)N(CCC(=O)N3CCCCC3CCO)C2=O)cc1 (stereo unspecified)	.	-15	-3	.	-44	-46	.	.	.	.
